Test results from ChEMBL document CHEMBL5724801, “EUbOPEN Chemogenomics Library - Multiplex” (2024).
Where “and” joins values, the source holds several entries; their conditions need not be identical. Equal values may be shown once.

Legend:
Format in all cases: toxicity, cell-based
U2OS = test: Multiplex assay against U2OS; conditions: human
How it was run: (§1)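 Cells were classed with CellPathfinder machine-learning gating, first as Hoechst high-intensity objects or normal cells, then (normal cells) as healthy, pyknosed or fragmented nuclei, and finally (pyknosed cells) as mitotic or apoptotic. Staining of live cells at seeding used Hoechst33342, BioTracker Green Microtubule Cytoskeleton Dye, MitoTracker Red and Annexin V Alexa Fluor 680, with imaging on a CQ1 microscope at 37°C and 5% CO2 after compound addition. Tubulin, mitochondrial-mass and membrane-permeability phenotypes are per cents of healthy-nucleus cells.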

Fibroblast = test: Multiplex assay against human fibroblast; how it was run: as §1
HEK-293T = test: Multiplex assay against HEK293T; conditions: human; how it was run: as §1
[1] = 12 h, 1 µM, compound concentration 1 uM
[2] = 12 h, 10 µM, compound concentration 10 uM
[3] = 24 h, 1 µM, compound concentration 1 uM
[4] = 24 h, 10 µM, compound concentration 10 uM
[5] = 48 h, 1 µM, compound concentration 1 uM
[6] = 48 h, 10 µM, compound concentration 10 uM

## N#Cc1c(N)nc(SCc2csc(-c3ccc(Cl)cc3)n2)c(C#N)c1-c1ccc(OCCO)cc1 [CAPADENOSON]
U2OS; [1]
  Population Apoptotic (%): 78% and 80%
  Population Fragmented Nuclei (%): 25% and 18%
  Population Healthy Nuclei (%): 65% and 75%
  Population Hoechst High Intensity Objects (%): 5% and 1%
  Population Membrane Permeable-Phenotype (%): 14% and 5%
  Population Mitochondria Different-Phenotype (%): 4% and 2%
  Population Mitotic Cells (%): 21% and 20%
  Population Normal (%): 94% and 98%
  Population Pyknosed Nuclei (%): 8% and 6%
  Population Tubulin-Different-Phenotype (%): 10% and 1%
  Total Cell Count: 236 and 150
U2OS; [2]
  Population Apoptotic (%): 64% and 68%
  Population Fragmented Nuclei (%): 35% and 24%
  Population Healthy Nuclei (%): 40% and 56%
  Population Hoechst High Intensity Objects (%): 5% and 0%
  Population Membrane Permeable-Phenotype (%): 70% and 49%
  Population Mitochondria Different-Phenotype (%): 37% and 61%
  Population Mitotic Cells (%): 35% and 31%
  Population Normal (%): 94% and 99%
  Population Pyknosed Nuclei (%): 24% and 18%
  Population Tubulin-Different-Phenotype (%): 65% and 70%
  Total Cell Count: 255 and 102
U2OS; [3]
  Population Apoptotic (%): 87% and 61%
  Population Fragmented Nuclei (%): 23% and 16%
  Population Healthy Nuclei (%): 64% and 71%
  Population Hoechst High Intensity Objects (%): 3% and 0%
  Population Membrane Permeable-Phenotype (%): 9% and 5%
  Population Mitochondria Different-Phenotype (%): 4% and 2%
  Population Normal (%): 96% and 99%
  Population Pyknosed Nuclei (%): 12%
  Population Tubulin-Different-Phenotype (%): 6% and 2%
  Total Cell Count: 263 and 176
U2OS; [4]
  Population Apoptotic (%): 71% and 69%
  Population Fragmented Nuclei (%): 36% and 25%
  Population Healthy Nuclei (%): 37% and 49%
  Population Hoechst High Intensity Objects (%): 5% and 2%
  Population Membrane Permeable-Phenotype (%): 47% and 34%
  Population Mitochondria Different-Phenotype (%): 38% and 58%
  Population Mitotic Cells (%): 28% and 30%
  Population Normal (%): 94% and 97%
  Population Pyknosed Nuclei (%): 26% and 24%
  Population Tubulin-Different-Phenotype (%): 47% and 60%
  Total Cell Count: 253 and 95
U2OS; [5]
  Population Apoptotic (%): 80% and 84%
  Population Fragmented Nuclei (%): 23% and 12%
  Population Healthy Nuclei (%): 67% and 79%
  Population Hoechst High Intensity Objects (%): 3% and 0%
  Population Membrane Permeable-Phenotype (%): 9% and 6%
  Population Mitochondria Different-Phenotype (%): 6% and 3%
  Population Mitotic Cells (%): 20% and 15%
  Population Normal (%): 96% and 99%
  Population Pyknosed Nuclei (%): 8%
  Population Tubulin-Different-Phenotype (%): 6% and 5%
  Total Cell Count: 355 and 220
U2OS; [6]
  Population Apoptotic (%): 86% and 66%
  Population Fragmented Nuclei (%): 44% and 30%
  Population Healthy Nuclei (%): 30% and 49%
  Population Hoechst High Intensity Objects (%): 5% and 4%
  Population Membrane Permeable-Phenotype (%): 46% and 45%
  Population Mitochondria Different-Phenotype (%): 31% and 45%
  Population Mitotic Cells (%): 13% and 33%
  Population Normal (%): 94% and 95%
  Population Pyknosed Nuclei (%): 25% and 20%
  Population Tubulin-Different-Phenotype (%): 37% and 50%
  Total Cell Count: 285 and 109
Fibroblast; [1]
  Population Apoptotic (%): 43% and 27%
  Population Healthy Nuclei (%): 80% and 43%
  Population Hoechst High Intensity Objects (%): 2% and 1%
  Population Membrane Permeable-Phenotype (%): 0% and 5%
  Population Mitochondria Different-Phenotype (%): 10% and 11%
  Population Mitotic Cells (%): 56% and 72%
  Population Normal (%): 97% and 98%
  Population Pyknosed Nuclei (%): 11% and 25%
  Population Tubulin-Different-Phenotype (%): 38% and 55%
  Total Cell Count: 139 and 157
Fibroblast; [2]
  Population Apoptotic (%): 31% and 41%
  Population Fragmented Nuclei (%): 23% and 41%
  Population Healthy Nuclei (%): 50% and 29%
  Population Hoechst High Intensity Objects (%): 1% and 8%
  Population Membrane Permeable-Phenotype (%): 0% and 20%
  Population Mitochondria Different-Phenotype (%): 10% and 14%
  Population Mitotic Cells (%): 68% and 58%
  Population Normal (%): 98% and 91%
  Population Pyknosed Nuclei (%): 25% and 29%
  Population Tubulin-Different-Phenotype (%): 80% and 97%
  Total Cell Count: 172 and 128
Fibroblast; [3]
  Population Apoptotic (%): 72% and 48%
  Population Healthy Nuclei (%): 80% and 44%
  Population Hoechst High Intensity Objects (%): 1% and 4%
  Population Membrane Permeable-Phenotype (%): 0% and 6%
  Population Mitotic Cells (%): 27% and 51%
  Population Normal (%): 98% and 95%
  Population Pyknosed Nuclei (%): 8% and 20%
  Population Tubulin-Different-Phenotype (%): 34% and 71%
  Total Cell Count: 139 and 148
Fibroblast; [4]
  Population Apoptotic (%): 38% and 41%
  Population Fragmented Nuclei (%): 26% and 43%
  Population Healthy Nuclei (%): 52% and 28%
  Population Hoechst High Intensity Objects (%): 2% and 6%
  Population Membrane Permeable-Phenotype (%): 0% and 17%
  Population Mitochondria Different-Phenotype (%): 26% and 25%
  Population Mitotic Cells (%): 61% and 58%
  Population Normal (%): 97% and 93%
  Population Pyknosed Nuclei (%): 20% and 27%
  Population Tubulin-Different-Phenotype (%): 67% and 94%
  Total Cell Count: 179 and 131
Fibroblast; [5]
  Population Apoptotic (%): 88% and 69%
  Population Fragmented Nuclei (%): 16% and 38%
  Population Healthy Nuclei (%): 77% and 43%
  Population Hoechst High Intensity Objects (%): 2%
  Population Membrane Permeable-Phenotype (%): 0% and 6%
  Population Mitochondria Different-Phenotype (%): 7% and 12%
  Population Mitotic Cells (%): 11% and 30%
  Population Normal (%): 97%
  Population Pyknosed Nuclei (%): 6% and 17%
  Population Tubulin-Different-Phenotype (%): 37% and 60%
  Total Cell Count: 147 and 151
Fibroblast; [6]
  Population Apoptotic (%): 81% and 36%
  Population Fragmented Nuclei (%): 32% and 57%
  Population Healthy Nuclei (%): 53% and 29%
  Population Hoechst High Intensity Objects (%): 2% and 0%
  Population Membrane Permeable-Phenotype (%): 0% and 11%
  Population Mitochondria Different-Phenotype (%): 32% and 30%
  Population Normal (%): 97% and 100%
  Population Pyknosed Nuclei (%): 14% and 13%
  Population Tubulin-Different-Phenotype (%): 78% and 95%
  Total Cell Count: 187 and 142
HEK-293T; [1]
  Population Apoptotic (%): 36% and 54%
  Population Fragmented Nuclei (%): 6%
  Population Healthy Nuclei (%): 79% and 80%
  Population Hoechst High Intensity Objects (%): 8% and 4%
  Population Membrane Permeable-Phenotype (%): 0%
  Population Mitochondria Different-Phenotype (%): 59% and 60%
  Population Mitotic Cells (%): 63% and 45%
  Population Normal (%): 91% and 95%
  Population Pyknosed Nuclei (%): 13% and 12%
  Population Tubulin-Different-Phenotype (%): 44% and 34%
  Total Cell Count: 373 and 375
HEK-293T; [2]
  Population Apoptotic (%): 57% and 70%
  Population Fragmented Nuclei (%): 7% and 6%
  Population Healthy Nuclei (%): 75% and 73%
  Population Hoechst High Intensity Objects (%): 12% and 14%
  Population Membrane Permeable-Phenotype (%): 0% and 1%
  Population Mitochondria Different-Phenotype (%): 82% and 85%
  Population Mitotic Cells (%): 42% and 29%
  Population Normal (%): 87% and 85%
  Population Pyknosed Nuclei (%): 17% and 20%
  Population Tubulin-Different-Phenotype (%): 62% and 63%
  Total Cell Count: 307 and 388
HEK-293T; [3]
  Population Apoptotic (%): 36% and 37%
  Population Fragmented Nuclei (%): 5% and 7%
  Population Healthy Nuclei (%): 76% and 79%
  Population Hoechst High Intensity Objects (%): 6% and 4%
  Population Membrane Permeable-Phenotype (%): 2% and 0%
  Population Mitochondria Different-Phenotype (%): 38% and 44%
  Population Mitotic Cells (%): 63% and 62%
  Population Normal (%): 93% and 95%
  Population Pyknosed Nuclei (%): 17% and 12%
  Population Tubulin-Different-Phenotype (%): 34% and 23%
  Total Cell Count: 450 and 456
HEK-293T; [4]
  Population Apoptotic (%): 65% and 73%
  Population Fragmented Nuclei (%): 8% and 4%
  Population Healthy Nuclei (%): 68%
  Population Hoechst High Intensity Objects (%): 14% and 13%
  Population Membrane Permeable-Phenotype (%): 0%
  Population Mitochondria Different-Phenotype (%): 94% and 89%
  Population Mitotic Cells (%): 34% and 26%
  Population Normal (%): 85% and 86%
  Population Pyknosed Nuclei (%): 22% and 26%
  Population Tubulin-Different-Phenotype (%): 62% and 61%
  Total Cell Count: 319 and 391
HEK-293T; [5]
  Population Apoptotic (%): 31% and 32%
  Population Fragmented Nuclei (%): 10% and 11%
  Population Healthy Nuclei (%): 79% and 80%
  Population Hoechst High Intensity Objects (%): 4% and 3%
  Population Membrane Permeable-Phenotype (%): 1% and 2%
  Population Mitochondria Different-Phenotype (%): 32% and 23%
  Population Mitotic Cells (%): 68% and 67%
  Population Normal (%): 95% and 96%
  Population Pyknosed Nuclei (%): 10% and 8%
  Population Tubulin-Different-Phenotype (%): 23% and 18%
  Total Cell Count: 621 and 787
HEK-293T; [6]
  Population Apoptotic (%): 66% and 63%
  Population Fragmented Nuclei (%): 11% and 12%
  Population Healthy Nuclei (%): 68% and 73%
  Population Hoechst High Intensity Objects (%): 12% and 10%
  Population Membrane Permeable-Phenotype (%): 0%
  Population Mitochondria Different-Phenotype (%): 89% and 88%
  Population Mitotic Cells (%): 33% and 36%
  Population Normal (%): 87% and 89%
  Population Pyknosed Nuclei (%): 20% and 14%
  Population Tubulin-Different-Phenotype (%): 67% and 64%
  Total Cell Count: 406 and 423
